From ChEMBL document CHEMBL1156325, “Novel acyl coenzyme A (CoA): diacylglycerol acyltransferase-1 inhibitors: synthesis and biological activities of diacylethylenediamine derivatives” (Bioorg Med Chem, 2010) come the findings set out here.

≈ marks a conversion by molar mass, not a printed value. Where only a bound is given, the exact number is not on record here.

Data set [1] concerns the target T1, Diacylglycerol O-acyltransferase 1 (Mus musculus, UniProt Q9Z2A7).
T1 sequence (Q9Z2A7 whole entry): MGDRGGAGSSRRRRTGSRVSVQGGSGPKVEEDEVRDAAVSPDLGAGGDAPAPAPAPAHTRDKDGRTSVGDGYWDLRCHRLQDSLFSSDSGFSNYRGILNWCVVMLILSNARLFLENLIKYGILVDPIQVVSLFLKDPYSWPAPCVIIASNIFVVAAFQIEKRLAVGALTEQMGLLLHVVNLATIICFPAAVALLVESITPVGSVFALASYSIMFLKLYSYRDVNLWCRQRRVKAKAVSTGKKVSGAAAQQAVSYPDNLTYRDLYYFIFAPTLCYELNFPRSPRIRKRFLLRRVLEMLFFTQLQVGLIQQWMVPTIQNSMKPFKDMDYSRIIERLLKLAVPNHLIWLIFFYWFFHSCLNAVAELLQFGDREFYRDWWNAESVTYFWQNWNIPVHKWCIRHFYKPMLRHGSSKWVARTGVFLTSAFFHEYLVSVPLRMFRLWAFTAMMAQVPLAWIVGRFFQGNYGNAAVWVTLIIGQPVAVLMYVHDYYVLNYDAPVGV
Description: Inhibition of DGAT1 in mouse C2C12 cells assessed as suppression of [14C]triglyceride accumulation pretreated for 20 mins before [14C]oleic acid challenge measured after 20 mins by TLC analysis. The format is cell-based. The essentials:
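C2C12 cell suspension (10⁶ cells/mL final) was preincubated with serial compound dilutions at 37 °C for 20 min. [¹⁴C]-oleic acid substrate was then added with 0.001% fatty-acid-free BSA, 0.2% ethanol and 0.1% DMSO final. After 20 min at 37 °C, reactions were stopped with chloroform/methanol (1:2). Chloroform-phase lipids were separated by TLC (hexane/ether/ethyl acetate/acetic acid 255:30:15:0.6).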

Data set [2] has as its target T2, Diacylglycerol O-acyltransferase 1 (Homo sapiens, UniProt O75907).
T2 sequence (O75907 whole entry): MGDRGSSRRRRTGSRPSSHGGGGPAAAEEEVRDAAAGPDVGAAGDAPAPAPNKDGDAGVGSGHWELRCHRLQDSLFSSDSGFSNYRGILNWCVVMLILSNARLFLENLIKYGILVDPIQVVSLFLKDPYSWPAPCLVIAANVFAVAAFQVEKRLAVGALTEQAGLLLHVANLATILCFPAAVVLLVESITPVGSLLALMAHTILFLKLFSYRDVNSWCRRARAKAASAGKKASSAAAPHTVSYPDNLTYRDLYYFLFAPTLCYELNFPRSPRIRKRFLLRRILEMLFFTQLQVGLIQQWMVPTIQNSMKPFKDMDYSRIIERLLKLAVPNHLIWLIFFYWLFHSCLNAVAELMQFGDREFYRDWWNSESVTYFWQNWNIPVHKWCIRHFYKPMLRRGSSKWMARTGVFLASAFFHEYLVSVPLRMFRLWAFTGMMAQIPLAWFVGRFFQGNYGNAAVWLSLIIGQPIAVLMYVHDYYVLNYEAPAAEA
Kind of data set: Inhibition of human DGAT1 expressed in baculovirus infected Sf9 cells using [14C]oleoyl-CoA after 15 mins by TLC analysis.

Data set [3] in a line: Metabolic stability in rat liver microsomes at 1 umol/L after 20 mins by HPLC assessed per mg of protein. The format is ADME, Microsome. As to conditions: read-out: Stability. The gist of the method: (§1)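 Hepatic microsomes (0.2 mg/mL protein) were incubated at 37 °C for 0 and 20 min with an NADPH-generating system added at 10% of reaction volume. The system held 50 mmol/L MgCl₂, 50 mmol/L glucose-6-phosphate, 5 mmol/L β-NADP⁺ and 15 unit/mL G6PDH. Reactions were stopped with an equal volume of acetonitrile, run in duplicate. Parent disappearance was measured by HPLC-UV and expressed as %/min/mg.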

Data set [4] in a line: Metabolic stability in human liver microsomes at 1 umol/L after 20 mins by HPLC assessed per mg of protein. The format is ADME, Microsome. As to conditions: read-out: Stability. The gist of the method:
as §1

Data set [5] is described as follows: Metabolic stability in mouse liver microsomes at 1 umol/L after 20 mins by HPLC assessed per mg of protein. As to conditions: read-out: Stability. The format is ADME, Microsome. The essentials:
as §1
On the technique in general: Liver microsomes are a subcellular fraction often used to study metabolism.

The nature of data set [6]: Solubility at pH 6.8. The format is physicochemical. Particulars: buffer.
Data set [7] deals with Mus musculus. Kind of data set: Antiobesity activity in C57BL/6 mouse assessed as reduction in body weight gain at 3 mg/kg, po BID for 4 weeks. The format is functional. Also noted: scale not given: the % may be the effect or the level left. The essentials: (§2)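 C57BL/6 mice fed a high-fat diet were dosed orally b.i.d. at 3 mg/kg as a 0.5% MC suspension for four weeks. Endpoints were body weight gain, total food intake, and mesenteric, perirenal and subcutaneous white adipose tissue weights.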

Data set [8] relates to Mus musculus. Description: Antiobesity activity in C57BL/6 mouse assessed as reduction in subcutaneous white adipose tissue weight at 3 mg/kg, po BID for 4 weeks. The format is functional. Also noted: scale not given: the % may be the effect or the level left. The essentials: as §2
Data set [9] relates to Mus musculus. Description: Toxicity in C57BL/6 mouse assessed as effect on total food intake at 3 mg/kg, po BID for 4 weeks. The format is organism-based. Also noted: dose 3 mg/kg, route oral. As to conditions: in vivo, 672 h. The essentials:
as §2

Data set [10] relates to Mus musculus. Kind of data set: Antiobesity activity in C57BL/6 mouse assessed as reduction in mesenteric white adipose tissue weight at 3 mg/kg, po BID for 4 weeks. The format is functional. Also noted: scale not given: the % may be the effect or the level left. The essentials: as §2
Data set [11] concerns Mus musculus. Kind of data set: Antiobesity activity in C57BL/6 mouse assessed as reduction in perirenal white adipose tissue weight at 3 mg/kg, po BID for 4 weeks. The format is functional. The arrangement: scale not given: the % may be the effect or the level left. The gist of the method: as §2

As a reminder, the IC50 is the concentration needed to halve the response being measured. Take `CCOc1ccc(C(=O)NCCNC(=O)c2cn(-c3ccncc3)nc2C(F)(F)F)cc1`: the IC50 in [1] is > 10000 nM.

`CCOc1ccc(C(=O)NC[C@@H](CO)NC(=O)c2cn(-c3ccccc3)nc2C(F)(F)F)cc1`: the IC50 in data set [2] is > 10 µM.

As to `O=C(NCCNC(=O)c1cn(-c2ccccc2)nc1C(F)(F)F)c1ccc(-n2cccn2)cc1`, the remaining at 20 min, 1 µM came out at 6.5% in data set [3], 5.9% in data set [4] and 3.5% in [5]. In addition, the IC50 in data set [1] stood at 400 nM.

Consider `CCOc1ccc(C(=O)NCCNC(=O)c2cn(C3CCCCC3)nc2C(F)(F)F)cc1`, for which the remaining at 20 min, 1 µM in data set [3] was 11%; in [4], 8.7%; in data set [5], 7.8%. Also, the IC50 in data set [1] turned out to be 650 nM.

By solubility is commonly meant how much of the substance goes into solution per volume. Turning to `CCOc1cc(C)c(C(=O)CCC(=O)Nc2nc(-c3ccccc3)c(Cc3ccccc3)s2)cc1OCC`, the remaining at 20 min, 1 µM in [3] was 11%; in data set [4] it was 13%; in [5], 16%. The same molecule came in with a solubility in data set [6] of 0.08 µg/mL (≈ 0.151 µM).

With `O=C(NCCNC(=O)c1cn(-c2ccccc2)nc1C(F)(F)F)c1ccc(Cl)nc1`, the figures for the remaining at 20 min, 1 µM in data set [3], in data set [4] and in [5] were 1.1%, 2.2% and 0%, respectively. Also, the IC50 in data set [1] amounted to 370 nM.

Regarding `CCOc1ccc(C(=O)NCCNC(=O)c2cn(-c3ccc(OCC)cc3)nc2C(F)(F)F)cc1`, the remaining at 20 min, 1 µM stood at 8.7% in [3], 7.5% in data set [4] and 14% in data set [5]. The IC50 in data set [1] turned out to be 380 nM.

`CCOc1ccc(C(=O)NCCNC(=O)c2cn(-c3ccccn3)nc2C(F)(F)F)cc1`: the remaining at 20 min, 1 µM was 10% in [3], 14% in data set [4] and 7% in data set [5]. Also, in data set [1], the half-inhibitory concentration (IC50) is 91 nM.

For the molecule `O=C(NCCNC(=O)c1cn(-c2ccccc2)nc1C(F)(F)F)c1ccc(Cl)cn1`, the remaining at 20 min, 1 µM in [3] is 2.6%; in data set [4], 4.8%; in data set [5], 1.8%. Moreover, in data set [1], the IC50 is 1200 nM.

For `CCOc1ccc(C(=O)NCCNC(=O)c2nn(-c3ccccc3)cc2C)cc1`, the remaining at 20 min, 1 µM in [3] is 12%; in data set [4], 12%; in [5] it was 14%. Further, the IC50 in [1] was found to be 1200 nM.

In the case of `CCOc1ccc(C(=O)NCCNC(=O)c2nc(-c3ccccc3)c(Cc3ccccc3)s2)cc1`, the remaining at 20 min, 1 µM in [3] is 14%; in data set [4], 10%; in data set [5], 17%. The solubility in data set [6] was < 0.05 µg/mL.

As to `CCOc1ccc(C(=O)NCCNC(=O)c2cn(-c3ccccc3)nc2C)cc1`, the remaining at 20 min, 1 µM in [3] came out at 5.8%; in data set [4], 5%; in data set [5], 2.5%. For the same molecule, in [1], the concentration for half-maximal inhibition (IC50) was determined as 260 nM.

Take `CCOc1cccc(C(=O)NCCNC(=O)c2cn(-c3ccccc3)nc2C(F)(F)F)c1`: the remaining at 20 min, 1 µM in [3] worked out at 8.3%; in data set [4], 14%; in data set [5], 19%. In addition, the IC50 in [1] came out at 5100 nM.

For `CCOc1ccc(C(=O)NCCNC(=O)c2cn(-c3cccc(OCC)c3)nc2C(F)(F)F)cc1`, the remaining at 20 min, 1 µM in data set [3] worked out at 7.1%; in [4], 7.4%; in data set [5] it was 6.5%. In [1], the IC50 was found to be 600 nM.

Turning to `CCOc1ccc(C(=O)NCCNC(=O)c2cn(-c3cccnc3)nc2C(F)(F)F)cc1`, the IC50 in data set [1] was found to be 3400 nM.

Regarding `CCOc1ccc(C(=O)NCCNC(=O)c2cn(Cc3ccccc3)nc2C(F)(F)F)cc1`, the remaining at 20 min, 1 µM worked out at 18% in [3], 5.5% in data set [4] and 7.5% in [5].

For `O=C(NCCNC(=O)c1cn(-c2ccccc2)nc1C(F)(F)F)c1ccc(OCC(F)(F)F)nc1`, the remaining at 20 min, 1 µM came to 0.4% in [3], 2.1% in [4] and 0% in data set [5]. Besides, in data set [1], the IC50 was 44 nM. Moreover, the Activity in data set [7] is on record as -75%; in data set [8], -2.8%; in [9], “Non-toxic”; in data set [10] it was -25%; in [11], -12%.

For `CCOc1ccc(C(=O)N[C@@H](CO)CNC(=O)c2cn(-c3ccccc3)nc2C(F)(F)F)cc1`, in data set [2], the IC50 was > 10 µM.

On to `CCOc1ccc(C(=O)N[C@H](CO)CNC(=O)c2cn(-c3ccccc3)nc2C(F)(F)F)cc1`, for which the IC50 in data set [2] is > 10 µM.

Consider `CCOc1ccc(C(=O)NC[C@H](CO)NC(=O)c2cn(-c3ccccc3)nc2C(F)(F)F)cc1`, for which the half-maximal inhibitory concentration (IC50) in data set [2] was > 10 µM.

As to `CCOc1ccc(C(=O)NCCNC(=O)c2cn(-c3ccccc3O)nc2C(F)(F)F)cc1`, the remaining at 20 min, 1 µM in data set [3] was 18%; in [4], 5.7%; in data set [5], 0.5%. The IC50 in [1] is 610 nM.

As for `CCOc1ccc(C(=O)NCCNC(=O)c2cn(-c3ccccc3)nc2C(F)(F)F)cn1`, the remaining at 20 min, 1 µM was 3.4% in data set [3], 5.1% in data set [4] and 2.5% in [5]. Also, the IC50 in data set [1] came out at 87 nM.

For the molecule `CCOc1ccc(C(=O)NCCNC(=O)c2cn(-c3ccc(Cl)cc3)nc2C(F)(F)F)cc1`, the remaining at 20 min, 1 µM in [3] was 7.2%; in data set [4] it was 4.5%; in [5], 3.4%. Besides, the IC50 in data set [1] stood at 1500 nM.

Consider `CCOc1ccc(C(=O)NCCNC(=O)c2cn(-c3ccccc3)nc2C(F)(F)F)cc1`, for which the remaining at 20 min, 1 µM was 6.5% in data set [3], 9% in data set [4] and 7% in [5]. The IC50 in data set [1] came to 77 nM. The same molecule displayed a solubility in [6] of 1.1 µg/mL (≈ 2.46 µM).
